Data on 23 compounds can be found in ChEMBL document CHEMBL1145823, “Docking and database screening reveal new classes of Plasmodium falciparum dihydrofolate reductase inhibitors” (J Med Chem, 2003).

SMILES strings stand for the structures. Values after ≈ are worked out from the molar mass of the structure shown. Active and inactive are the calls of the source. The rule behind the calls is not given here.

Data set [1] concerns the target Bifunctional dihydrofolate reductase-thymidylate synthase (Plasmodium falciparum K1) (UniProt P13922). The data set can be described thus: Inhibition constant for PfDHFR (Plasmodium falciparum dihydrofolate reductase) with single A16V mutation; Not active. Put shortly:
(§1)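 Recombinant wild-type or mutant PfDHFR, expressed in bacteria (induction at 20 °C for 20 h) and purified on methotrexate-Sepharose. Spectrophotometric assay in 50 mM TES pH 7.0, 75 mM β-mercaptoethanol, 1 mg/mL BSA, with 100 μM each H2-folate and NADPH. Started with enzyme (0.6–1 nM). […] Ki from IC50 = Ki(1+[S]/Km), assuming competitive binding.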

For data set [2] the target is unchanged. The data set is described as follows: Inhibition constant for PfDHFR (Plasmodium falciparum dihydrofolate reductase) with single S108T mutation; Not active. In short, it runs like this:
as §1

Data set [3] has the same target. The data set is described as follows: Inhibition constant for PfDHFR (Plasmodium falciparum dihydrofolate reductase) with triple (C59R + S108N + I164L) mutations; Not active. Put shortly:
as §1

The target is the same in data set [4]. The data set can be described thus: Inhibition constant for PfDHFR (Plasmodium falciparum dihydrofolate reductase) with quadruple (N51I + C59R + S108N + I164L) mutations; Not active. Put shortly:
as §1

Data set [5] shares this target. The data set is described as follows: Inhibition constant for PfDHFR (Plasmodium falciparum dihydrofolate reductase) with double (A16V + S108T) mutations; Not active. In short, it runs like this: as §1
Data set [6] shares this target. The data set is described as follows: Inhibition constant against wild-type PfDHFR (Plasmodium falciparum dihydrofolate reductase); Not active. Put shortly: as §1
The target is the same in data set [7]. The data set is described as follows: Inhibition constant for resistant mutant PfDHFR (Plasmodium falciparum dihydrofolate reductase); Inactive. In short, it runs like this: as §1
For data set [8] the target is unchanged. The data set can be described thus: Inhibition constant against wild-type PfDHFR (Plasmodium falciparum dihydrofolate reductase); Inactive. Put shortly: as §1
Data set [9] has the same target. The data set can be described thus: Inhibition constant against wild-type PfDHFR (Plasmodium falciparum dihydrofolate reductase) at 750 uM; Inactive. Put shortly: as §1
For data set [10] the target is unchanged. The data set can be described thus: Inhibition constant for resistant mutant PfDHFR (Plasmodium falciparum dihydrofolate reductase) at 750 uM; Inactive. In short, it runs like this:
as §1

In data set [11] the target is Bifunctional dihydrofolate reductase-thymidylate synthase (Plasmodium falciparum K1, UniProt P13922, S108T). The data set can be described thus: Inhibition constant against PfDHFR (Plasmodium falciparum dihydrofolate reductase) with single S108T mutation. In short, it runs like this: (§2)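 Recombinant wild-type or mutant PfDHFR, expressed in bacteria (induction at 20 °C for 20 h) and purified on methotrexate-Sepharose. Spectrophotometric assay in 50 mM TES pH 7.0, 75 mM β-mercaptoethanol, 1 mg/mL BSA, with 100 μM each H2-folate and NADPH. Started with enzyme (0.6–1 nM). Ki from IC50 = Ki(1+[S]/Km), assuming competitive binding.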
Chain of Bifunctional dihydrofolate reductase-thymidylate synthase (Plasmodium falciparum K1, UniProt P13922, S108T) (P13922 whole entry, looked up, stated change not applied): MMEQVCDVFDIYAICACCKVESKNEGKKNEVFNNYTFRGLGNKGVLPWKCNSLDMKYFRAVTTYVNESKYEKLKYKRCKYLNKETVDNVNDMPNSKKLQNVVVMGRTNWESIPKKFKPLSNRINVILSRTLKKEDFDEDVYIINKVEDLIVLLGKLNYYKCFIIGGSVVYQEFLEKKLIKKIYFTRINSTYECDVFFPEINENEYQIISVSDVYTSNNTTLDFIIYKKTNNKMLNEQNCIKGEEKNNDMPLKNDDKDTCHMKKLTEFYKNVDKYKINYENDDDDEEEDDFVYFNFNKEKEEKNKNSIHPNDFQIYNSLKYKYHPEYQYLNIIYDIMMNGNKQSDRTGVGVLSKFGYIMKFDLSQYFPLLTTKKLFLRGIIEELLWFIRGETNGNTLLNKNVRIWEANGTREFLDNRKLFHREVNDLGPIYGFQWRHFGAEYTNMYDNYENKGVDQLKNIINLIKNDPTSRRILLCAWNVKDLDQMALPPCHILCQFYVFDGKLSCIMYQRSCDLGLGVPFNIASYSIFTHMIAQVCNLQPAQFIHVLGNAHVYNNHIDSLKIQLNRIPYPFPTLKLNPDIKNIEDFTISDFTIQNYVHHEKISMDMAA

Data set [12] deals with Bifunctional dihydrofolate reductase-thymidylate synthase (Plasmodium falciparum K1, UniProt P13922, A16V/S108T). The data set is described as follows: Inhibition constant against PfDHFR (Plasmodium falciparum dihydrofolate reductase) with double (A16V + S108T) mutations. In short, it runs like this: as §2
Chain of Bifunctional dihydrofolate reductase-thymidylate synthase (Plasmodium falciparum K1, UniProt P13922, A16V/S108T) (P13922 whole entry, looked up, stated change not applied): as above
Data set [13] has as its target Bifunctional dihydrofolate reductase-thymidylate synthase (Plasmodium falciparum K1, UniProt P13922, C59R/I164L/N51I/S108N). The data set can be described thus: Inhibition constant against PfDHFR (Plasmodium falciparum dihydrofolate reductase) with quadruple (N51I + C59R + S108N + I164L) mutations. In short, it runs like this: as §2
Data set [14] deals with Bifunctional dihydrofolate reductase-thymidylate synthase (Plasmodium falciparum K1, UniProt P13922, C59R/I164L/S108N). The data set is described as follows: Inhibition constant against PfDHFR (Plasmodium falciparum dihydrofolate reductase) with triple (C59R + S108N + I164L) mutations. Put shortly: as §2
Chain of Bifunctional dihydrofolate reductase-thymidylate synthase (Plasmodium falciparum K1, UniProt P13922, C59R/I164L/S108N) (P13922 whole entry, looked up, stated change not applied): as above
The target of data set [15] is Bifunctional dihydrofolate reductase-thymidylate synthase (Plasmodium falciparum K1, UniProt P13922, A16V). The data set is described as follows: Inhibition constant against PfDHFR (Plasmodium falciparum dihydrofolate reductase) with single A16V mutation. In short, it runs like this:
as §2

The target of data set [16] is Bifunctional dihydrofolate reductase-thymidylate synthase (Plasmodium falciparum K1, UniProt P13922). The data set can be described thus: Inhibition constant against wild-type PfDHFR (Plasmodium falciparum dihydrofolate reductase). In short, it runs like this: as §2
Chain of Bifunctional dihydrofolate reductase-thymidylate synthase (Plasmodium falciparum K1, UniProt P13922) (P13922 whole entry): as the sequence (P13922 whole entry, looked up, stated change not applied) above
Data set [17] concerns the target Bifunctional dihydrofolate reductase-thymidylate synthase (Plasmodium falciparum K1) (UniProt P13922). The data set is described as follows: Inhibition constant for PfDHFR (Plasmodium falciparum dihydrofolate reductase) with triple (C59R + S108N + I164L) mutations at a concentration of 100 uM; Not active. In short, it runs like this: as §1
The target is the same in data set [18]. The data set is described as follows: Inhibition constant for PfDHFR (Plasmodium falciparum dihydrofolate reductase) with single S108T mutation at a concentration of 100 uM; Not active. In short, it runs like this:
as §1

For data set [19] the target is unchanged. The data set can be described thus: Inhibition constant for PfDHFR (Plasmodium falciparum dihydrofolate reductase) with double (A16V + S108T) mutations at a concentration of 100 uM; Not active. In short, it runs like this:
as §1

The target is the same in data set [20]. The data set is described as follows: Inhibition constant against wild-type PfDHFR (Plasmodium falciparum dihydrofolate reductase) at a concentration of 100 uM; Not active. In short, it runs like this:
as §1

Data set [21] shares this target. The data set is described as follows: Inhibition constant for PfDHFR (Plasmodium falciparum dihydrofolate reductase) with single A16V mutation at a concentration of 100 uM; Not active. Put shortly:
as §1

The nature of data set [22]: Determined the solubility of the compound. The settings on record: read-out: S. In kind it is ADME.

Chain of Bifunctional dihydrofolate reductase-thymidylate synthase (Plasmodium falciparum K1, UniProt P13922, A16V) (P13922 whole entry A16V): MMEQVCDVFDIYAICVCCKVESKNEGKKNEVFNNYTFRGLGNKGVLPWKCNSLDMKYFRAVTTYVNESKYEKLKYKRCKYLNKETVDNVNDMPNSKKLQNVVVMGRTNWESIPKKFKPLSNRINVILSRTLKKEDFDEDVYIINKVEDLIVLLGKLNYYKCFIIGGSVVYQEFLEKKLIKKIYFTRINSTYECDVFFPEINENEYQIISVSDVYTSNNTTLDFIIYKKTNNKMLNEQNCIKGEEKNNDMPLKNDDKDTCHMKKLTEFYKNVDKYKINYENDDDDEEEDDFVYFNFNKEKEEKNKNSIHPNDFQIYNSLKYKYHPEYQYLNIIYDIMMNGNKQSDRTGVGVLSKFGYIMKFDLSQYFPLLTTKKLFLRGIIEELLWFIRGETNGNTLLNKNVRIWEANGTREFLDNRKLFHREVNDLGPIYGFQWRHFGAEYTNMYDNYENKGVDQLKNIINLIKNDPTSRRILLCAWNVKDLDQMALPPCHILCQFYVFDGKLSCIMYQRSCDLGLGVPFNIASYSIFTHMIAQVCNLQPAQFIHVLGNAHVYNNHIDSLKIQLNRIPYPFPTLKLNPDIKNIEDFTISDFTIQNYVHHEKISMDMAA
Chain of Bifunctional dihydrofolate reductase-thymidylate synthase (Plasmodium falciparum K1, UniProt P13922, C59R/I164L/N51I/S108N) (P13922 whole entry, looked up, stated change not applied): as the sequence (P13922 whole entry, looked up, stated change not applied) above
Chain of Bifunctional dihydrofolate reductase-thymidylate synthase (Plasmodium falciparum K1) (P13922 whole entry, looked up): as the sequence (P13922 whole entry, looked up, stated change not applied) above

Take `NC(=O)NC(=O)Cc1ccccc1`: the NA result in data set [1], in data set [2], in data set [3], in data set [4], in data set [5] and in [6] was “inactive” each time.
For `Sc1nnc(-c2ccccc2)c(-c2ccccc2)n1`, the IA result in data set [7] and in [8] was “inactive” throughout.
For `Cc1nc(S)nc(O)c1Cc1c(F)cccc1Cl`, the IA result in data set [9] and in data set [10] was “inactive” each time.
Consider `NC(=S)N/N=C/c1ccccc1` [PHENYLTHIOSEMICARBAZONE], for which the Ki (in general, a dissociation constant, usually derived from enzyme kinetics or from competition with a known ligand) in data set [11] came out at 9 µM; in data set [12], 50 µM; in data set [13], 37.2 µM; in data set [14] it was 28.9 µM; in data set [15], 29.6 µM; in data set [16], 23.6 µM.
As for `NNc1nc2ccccc2nc1NN`, the Ki in data set [11] was found to be 0.8 µM; in [12] it was 11.4 µM; in [13] it was 9.7 µM; in [14], 2.7 µM; in [15], 3.4 µM; in [16], 3.6 µM.
As to `NC(=O)Nc1ccc(Cc2ccc(NC(N)=O)cc2)cc1`, the NA result in data set [1], in data set [2], in data set [3], in data set [4], in [5] and in data set [6] was “inactive” in each case.
For the compound `Oc1nnc(-c2ccccc2)c(-c2ccccc2)n1`, the IA result in data set [7] and in data set [8] was “inactive” in each case.
In the case of `C=CCNC(=S)NNC(=O)c1cccn(Cc2cccc(Cl)c2)c1=O`, the Ki in [11] was 1.7 µM; in data set [12], 17 µM; in data set [13], 10.6 µM; in [14], 10 µM; in data set [15], 13 µM; in data set [16], 15.2 µM.
With `NC(=O)Nc1ccc(Oc2ncc(C(F)(F)F)cc2Cl)cc1`, the NA entry in data set [1], in [2], in [3], in data set [4], in [5] and in data set [6] was “inactive” each time.
`N=C(NO)c1ccc(CNC(=O)c2ccc(Cl)cc2)cc1`: the Ki came out at 12.3 µM in data set [11]; 57 µM in data set [12]; 36.6 µM in data set [13]; 93 µM in data set [14]; 58 µM in [15]; 77.2 µM in data set [16].
As to `CC1(C)N=C(N)N=C(N)N1c1ccc(Cl)cc1` [CYCLOGUANIL], the Ki in data set [11] was 0.0016 µM; in data set [12] it was 2.13 µM; in data set [13], 0.73 µM; in [14], 1.14 µM; in data set [15], 0.57 µM.
As for `N=C(S)N/N=C/c1ccc(Oc2ncc(C(F)(F)F)cc2Cl)cc1`, the Ki in data set [11] worked out at 2.3 µM; in data set [12], 34 µM; in data set [13] it was 9.3 µM; in data set [14], 12.5 µM; in data set [15], 6.8 µM.
With `NC1=NC(c2ccccc2)C(C(=O)c2ccccc2)N1` (stereo not drawn), the NA entry in data set [17], in data set [18], in data set [19], in [20], in [21] and in data set [4] was “inactive” throughout.
For `N/C(=N/O)c1ccc(Oc2c(Cl)cncc2Cl)cc1`, the Ki in data set [11] is 16 µM; in [12], 6.2 µM; in data set [13] it was 27.8 µM; in [14], 24.4 µM; in data set [15], 23.6 µM; in data set [16], 25.2 µM.
On to `N=c1nc(N)nc(Nc2ccccc2)n1-c1ccccc1`, for which the IA result in [7] and in data set [8] was “inactive” in each case.
As for `N/C(=N\O)c1cccc(CS(=O)(=O)c2ccc(Cl)cc2)c1`, the Ki in [11] came to 30 µM; in data set [12], 106 µM; in data set [13], 34.5 µM; in [14] it was 105 µM; in data set [15] it was 38 µM; in data set [16], 102 µM.
`N/N=C(\S)Nc1ccc(OCc2ccccc2)cc1`: the Ki is 5.2 µM in [11]; 55.6 µM in data set [12]; 26.5 µM in data set [13]; 13.4 µM in [14]; 15.4 µM in data set [15]; 13.7 µM in data set [16].
As to `Nc1nccc(-c2csc(COc3ccc(Cl)cc3)n2)n1`, in [22], the solubility turned out to be 25 µM (≈ 7.97 µg/mL).
On to `C/N=C(\S)NNC(=O)c1cccn(Cc2cccc(Cl)c2)c1=O`, for which the Ki in [11] amounted to 1.8 µM; in data set [12], 13.6 µM; in [13], 19.4 µM; in data set [14], 7.1 µM; in data set [15] it was 5.9 µM; in data set [16], 11.3 µM.
Take `CNC(=O)Nc1ccc(Cc2ccc(NC(=O)NC)cc2)cc1`: the NA entry in data set [1], in data set [2], in data set [3], in [4], in [5] and in data set [6] was “inactive” each time.
On to `N=C(NO)c1ccc(Oc2cc(Cl)cc(Cl)c2)c([N+](=O)[O-])c1`, for which the Ki in [11] stood at 4.2 µM; in data set [12], 9.8 µM; in data set [13], 32.6 µM; in data set [14] it was 22.2 µM; in data set [15] it was 36.8 µM.
Turning to `C/C(=N\N=C(/N)S)c1ccc(Oc2c(Cl)cncc2Cl)cc1`, the Ki in [11] came to 1 µM; in data set [12], 2.1 µM; in data set [13], 1.5 µM; in data set [14] it was 0.6 µM; in data set [15], 0.7 µM; in [16], 0.9 µM.
Turning to `COC(=O)c1sccc1-c1ccc(/C(C)=N/NC(N)=O)o1`, the Ki in data set [11] was found to be 4.2 µM; in [12], 19.7 µM; in data set [13] it was 16 µM; in data set [14] it was 7.5 µM; in data set [15] it was 15.3 µM.
